In ChEMBL document CHEMBL4513216, “Probing the Open Global Health Chemical Diversity Library for Multistage-Active Starting Points for Next-Generation Antimalarials” (ACS Infect Dis, 2020):

Experiment: Toxicity liver stage against HepG2, at 10uM
Format: cell-based
Parameters: test concentration 10 uM, cell line HepG2-A16-CD81EGFP
Conditions: human, HepG2-A16-CD81EGFP cells; read-out: INHIBITION
Summary of the method: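 Uninfected HepG2-A16-CD81EGFP cells, 3 × 10^3 per well, 1536-well, plated on prespotted compound at 10 μM final, parasite-free screening media added to match infected plates; puromycin 10 μM positive, DMSO 0.5% negative; run in parallel with 48 h PbLuc assay at 37 °C, 5% CO2; viability by CellTiter-Glo luminescence, normalized to controls.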

Compound	cytotoxicity at 10 µM [%]
Cc1cccc(C(=O)N2CC(C(=O)NCC3CC3)C3(CCOCC3)C2)n1 (stereo not given)	2.11
O=C(COc1cccc(F)c1)N1CCCCC1c1ccn2ccnc2n1 (stereo not given)	-6.11
O=C(Nc1ccccc1)c1cc2n(n1)CCCN(C(=O)c1ccc[nH]1)C2	3.99
CCc1nc(CNC(=O)Nc2ccc(C(=O)NC)cc2C)cs1	16.4
Cn1cccc1C(=O)N1CCc2ncc(Cn3cccn3)n2CC1	-5.2
Cn1cc(Cl)cc1C(=O)N1CCN(Cc2cccs2)CC1	-8.1
CC(C)CN1CCC(c2nnc(CN3CCCC3)n2C2CC2)CC1	-8.85
CN(CC1=CCCN(Cc2cccc(C#N)c2)C1)C(=O)c1ccco1	-5.15
Cc1cc(CNC(=O)N2CCN(Cc3ccccc3)C[C@H]2C)on1	-131
Cc1nnsc1C(=O)N1CCCC(c2nccn2Cc2cscn2)C1 (stereo not given)	2.62
O=C(c1ccc2c(c1)OCO2)N1C[C@@H](CN2CCCCC2)[C@@H](CO)C1	-4.06
CS(=O)(=O)N1C[C@@H](O)[C@H](N2CCN(c3ccccc3)CC2)C1	20.3
Cc1ccc(N2CCC3(CC2)CNC(=O)CO3)nn1	6.07
O=C1C(NS(=O)(=O)c2cccc(F)c2)CCN1Cc1ccccc1 (stereo not given)	-1.67
COCc1nc(N2CC[C@H](N(C)C)C2)c2cnn(C)c2n1	-6.67
C=Cc1ccc(C(=O)N2CCCC(Nc3ccc(F)cc3)C2)cc1 (stereo not given)	-22.1
CCc1cc(C(=O)NCC2CCN(Cc3ccncc3)CC2)on1	10.4
COc1ccc(N2CCC(N3C[C@H](NC(C)=O)[C@@H](C(C)C)C3)CC2)cc1	-9.92
CC(=O)N1CCC2(CCCN(Cc3ccc(Cl)c(C(F)(F)F)c3)C2)C1 (stereo not given)	3.22
O=C(NC1CCC(C(=O)N2CCSCC2)CC1)N1CCC1 (stereo not given)	12.7
COC[C@@]12CC[C@@H](N3CCOCC3)C[C@H]1CCN(c1nc(CO)cs1)C2	-3.61
CCCn1cc(NC(=O)NCC2CCS(=O)(=O)C2)nn1 (stereo not given)	0.186

Compound	cytotoxicity at 10 µM [%]
CCNc1cc2c(nn1)CCN(C(=O)C1Cc3ccccc3S1)C2 (stereo not given)	-1.4
O=C1[C@@H]2CN(c3ncccc3Cl)C[C@]2(C(=O)O)CN1CC1CC1	1.04
CN1CCN(C)C(CNC(=O)N(C)Cc2ccc(Cl)c(F)c2)C1 (stereo not given)	6.32
CC(NC(=O)NCc1c(F)cccc1Cl)(C(=O)O)c1ccco1 (stereo not given)	-3.23
CCN(CC)C(CNC(=O)c1ccc(S(C)(=O)=O)cc1)c1ccco1 (stereo not given)	-0.00646
CN(C)c1ccc(C(=O)Nc2cn[nH]c2)cc1	-0.279
COC(=O)N1CCc2ccccc2C1C(=O)NCc1ccco1 (stereo not given)	-1.94
CC(=O)N1CC[C@H]2OCC[C@@H](C(=O)NCc3ccco3)[C@@H]2C1	-77.4
Cc1cccc(C)c1CNC1(CCO)CCOCC1	1.93
Cc1nc(C2CCCN2Cc2ccn(C)c(=O)c2)no1 (stereo not given)	-12.9
O=C(NCCNC(=O)C1Cc2cc(F)ccc2O1)C1CCCCC1 (stereo not given)	4.07
COc1ccccc1CCC(=O)N1C[C@H](c2ccccc2)[C@@H](N)C1	-3.79
CC(C)S(=O)(=O)N1CCN(C(=O)c2cnn(C)c2Cl)CC1	1.6
O=S(=O)(Nc1ccc(Oc2ccc3c(c2)OCO3)cc1)N1CCCCC1	-29.3
COc1cc(C(=O)N2CCCS2(=O)=O)ccc1OC(C)C	-17.6
COCc1cccc(NS(=O)(=O)c2cc(C(=O)O)cs2)c1	-4.69
Cc1nn(C)cc1CN1CCCCCC1c1ccccc1Cl (stereo not given)	7.49
CN1CCN(c2cc(CNC(=O)Cn3cccn3)ccn2)CC1	-11.6
CN(Cc1ccc(F)cc1)C(=O)c1ccoc1CN1CCNC(=O)C1	-3.57
O=C(NCCO)C1(Cc2ccccc2-c2ccncc2)CCOCC1	2.27
Cc1nc(CN2CCCN(C(=O)CCc3ccco3)CC2)cs1	0.386
CCOc1ncccc1C(=O)N1CCCC(n2nc(C)cc2C)C1 (stereo not given)	-5.54

Compound	cytotoxicity at 10 µM [%]
Cc1n[nH]c(C2CN(C(=O)CCc3cscn3)CCO2)n1 (stereo not given)	-4.34
O[C@@]1(CNCCOc2ccccc2)CCCN2CCCC[C@@H]21	-2.96
CO[C@@H]1CC[C@H]2[C@H]1OCCN2C(=O)c1nn(C)c2ccccc12	1.31
CC(C)n1nnc(CC(=O)NCC2(c3ccccc3F)CCCC2)n1	-0.325
O=C(Cc1ccc2c(c1)CCO2)N1CCN(c2ccccn2)CC1	-13.6
NS(=O)(=O)NCc1cc(-c2ccco2)n(CC(F)(F)F)n1	-4.41
O=C(Cc1csc(Cc2ccccn2)n1)NCCCN1CCCC1=O	-6.29
O=C(NCc1cccnc1)C1=NOC2(CCN(C3CCOCC3)C2)C1 (stereo not given)	-1.63
COc1ccc(Cl)cc1Nc1nc(N)c(C(C)=O)s1	2.52
CC(C)(C)OC(=O)N1CCC(NC2CC2)CC1	-5.64
O=C(NCCNc1ncccn1)C1CC(=O)N(Cc2ccccc2)C1 (stereo not given)	-16.2
Cc1ccc(CS(=O)(=O)N2CC[C@H]3[C@H]2CCN3C)cc1	-11.6
N#CCC(=O)NCc1nnc2n1CCN(Cc1ccsc1)C2	-131
Cc1cc(C)n(CC2CCCN2C(=O)c2cccc(C#N)c2)n1 (stereo not given)	-9.19
O=C(C1CCCCC1)N1CCCC2(CCN(c3cnccn3)CC2)C1	6.59
Cc1ccc(-c2cn3c(n2)CO[C@@H](CNCc2nccn2C)C3)cc1	-10.6
Oc1cc(C2CCCCN2Cc2cccs2)nc(-c2ccccn2)n1 (stereo not given)	39.1
O=S(=O)(CC1CCOCC1)NCc1ncc(-c2ccccc2)o1	-12.6
Cc1c(C2CCCN(C(=O)OC(C)(C)C)C2)n2c(nc1=O)CCC2 (stereo not given)	-16
COCC(C)NC(=O)CN1CCCC1 (stereo not given)	-7.42
O=C(NCCc1nnc2n1CCC2)N(Cc1ccco1)C1CCCC1	5.04
O=C(c1ccc(-n2cnnc2)nc1)N1CCCC(O)(CO)CC1 (stereo not given)	-0.274

Compound	cytotoxicity at 10 µM [%]
Cc1cc(OCC(=O)N2CCCC2c2noc(C)n2)no1 (stereo not given)	-11.1
Cc1ccccc1-c1noc(CNc2ccc(F)cc2OCCO)n1	-41.7
COCC(=O)NC[C@H]1C[C@@H]2CCN1C[C@@H]2CN1CCc2ccccc21	3.29
COc1cccc(OC)c1CN1CC(O)CN(S(C)(=O)=O)CC1=O (stereo not given)	-82.6
Cc1nc(CN2CCN(c3ccc(Cl)cn3)CC2)no1	1.3
Cc1ccc(NC(=O)CN2CCOCC2)c(F)c1	5.76
Cc1cccnc1CN1CCN(C(=O)c2cc(Cl)c[nH]c2=O)CC1	6.22
CN(C)Cc1cn(CC2CCCN(c3nccc4occc34)C2)nn1 (stereo not given)	-9.67
CCc1cc(=O)[nH]c2nnc(SCC(=O)NC(C)C)n12	-6.93
O=C(CCNC(=O)NC1CCN(C2CC2)CC1)NCc1ccccc1	-0.769
CNC(=O)Cc1noc(Cc2cccc(Br)c2)n1	1.06
Nc1nc(CN2CCCC(Cn3cncn3)C2)nc2ccccc12 (stereo not given)	-8.21
COCCC(=O)N1CCC(C(=O)c2cc(C)cnc2N)CC1	-27.7
CC1CN(CC(=O)Nc2nncs2)CCN1Cc1nccn1C (stereo not given)	-11.2
COc1cccc(Cl)c1C(C(=O)O)N1CCC(Cn2cccn2)CC1 (stereo not given)	-12.5
CCCn1ncnc1C(C)NC(=O)C1CCN(C(C)C)CC1 (stereo not given)	-139
COc1ccc2c(c1)OC1(CCN(Cc3cccc(C)c3)CC1)CC2=O	5.5
CN(C)CCN1CC[C@@H]2O[C@@H](COCC(=O)N3CCCC3)CC[C@@H]21	-1.78
O=C(NCc1ccccc1Cn1ccnc1)N1CCSCC1	3.9
CCOCCNC(=O)Cc1cccc(I)c1	9.62
O=C(NCc1ccccc1)c1nn(C2CCS(=O)(=O)C2)c2c1CCCC2 (stereo not given)	5.92
CC(=O)N1CCCN(C(=O)CCc2c(C)noc2C)CC1	-6.38

Compound	cytotoxicity at 10 µM [%]
Cc1nc(NC(=O)CN2CCOC(Cn3cccn3)C2)sc1C (stereo not given)	-8.27
O=S(=O)(NCCn1ccc(-c2ccccn2)n1)C1CCCCC1	8.63
Cc1nc2cc(C(=O)N(CCN(C)C)CCN(C)C)ccc2n1C	-9.01
c1ccc(-n2ccc(CN3CCCCC3Cn3cncn3)n2)cc1 (stereo not given)	-7.85
Cn1cc(CN2CCCCC2c2ccc(-c3cccc(F)c3)nc2)cn1 (stereo not given)	6.77
Cc1c(NC(=O)c2noc3c2CCCC3)cnn1C	-5.41
Cn1cnnc1C1CCCN(C(=O)c2cc(Cl)c3c(c2)OCO3)C1 (stereo not given)	-1.08
O=C(NCc1ccco1)[C@@H]1CC[C@@H]2[C@@H](CCN2Cc2ccc(F)cc2)O1	-0.748
O=C(CN1CCN(c2ncnc3c2CCNCC3)CC1)N1CCCCC1	6.63
CN1CCN(Cc2cnc3n2CCN(C(=O)c2ccnnc2)C3)CC1	-81.1
CN1CCN(Cc2cnc3n2CCN(C(=O)c2ccccn2)C3)CC1	-88.7
Cn1ccnc1C(=O)N1CCOC(Cc2ccccc2Cl)C1 (stereo not given)	-12.2
CN(Cc1cccc(C#N)c1)C(=O)C1CC(c2cccc(F)c2)=NO1 (stereo not given)	1.85
Cc1nc(N(C)Cc2cccc(O)c2)nc2cc(S(C)(=O)=O)ccc12	-2.54
CNC(=O)CCc1cc(C)nc(C2CCN(CC(=O)N(C)C)CC2)c1	2.9
Cc1ccccc1-n1cnnc1SCC1CCCCO1 (stereo not given)	11.8
CN(C)C[C@]12COC[C@H]1CN(Cc1ccccn1)C2	5.89
CC(=O)c1c(O)n(C)c2ccc(F)cc12	6.76
CCCC(=O)NCC(=O)NC(c1ccc(Cl)cc1)C(F)(F)F (stereo not given)	-3.63
Cc1nn(C)c(C)c1NC(=O)c1cccc(CN2CC[C@H](O)C2)c1	1.08
Cc1c[nH]c(C2CCCN2C(=O)CCc2c(C)n[nH]c2C)n1 (stereo not given)	-1.4
COCc1nc(CNC2CCSC2)no1 (stereo not given)	-1.37
